Screens from PubChem.
ALR inh = inhibitors of human ALR sulfhydryl oxidase, primary screen, biochemical, H2O2 detection, HRP-luminol luminescence, single point; purified ALR, DTT oxidation; hit rate 3.8% among 290,000; AID 485317, 2010; inhibition, % (concentration not given with the values);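 active = mean replicate inhibition above about 79%, with every replicate also reaching it, limit read from the data; inconclusive = only one of the two criteria met; inactive = mean below limit and not every replicate reaching it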
Target sequence (P55789 whole entry, looked up): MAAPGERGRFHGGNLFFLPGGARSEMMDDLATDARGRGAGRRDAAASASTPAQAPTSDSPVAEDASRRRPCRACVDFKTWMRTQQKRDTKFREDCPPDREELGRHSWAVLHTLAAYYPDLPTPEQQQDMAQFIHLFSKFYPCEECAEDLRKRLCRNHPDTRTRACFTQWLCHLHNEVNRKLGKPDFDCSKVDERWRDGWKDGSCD
PolyA inh = polyadenylation inhibitors in yeast reporter cells, primary screen, luminescence, S. cerevisiae. S. cerevisiae SKY197-pL101 polyadenylation reporter, beta-gal luminescence; efflux-impaired pdr1/pdr3 knockout yeast; score 100 = 6 SD above DMSO. activity score, % at 12 µM. hit rate 0.02% among 300,000;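 active = lowest replicate activity score at least 50, where 100 means six control SD above control mean; inconclusive = lowest score under 50 but half or more replicates reach 50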;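 note: yeast exposed to compound for 9 h at 30 °C; higher score means more reporter readthrough which indicates perturbed polyadenylation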
NALP3 yeast inh = NALP3 inflammasome inhibitors in reconstituted yeast, primary screen, luminescence, uHTS; inhibition, % at 10 µM; hit rate 0.39% among 330,000; Yeast reconstituted NLRP3/ASC/caspase-1, beta-gal luminescence, 24 h; AID 2825, 2010;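 active = inhibition of 50% or more; inactive = inhibition below 50%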;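 note: plate controls were induced DMSO wells for no effect and uninduced yeast grown without galactose for full effect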
NALP1 yeast inh = NALP1 inflammasome inhibitors in reconstituted yeast, colorimetric, S. cerevisiae, triplicate retest; S. cerevisiae NALP1/ASC/caspase-1 growth, X-gal OD620, 72 h; inhibition, % at 10 µM; hit rate 0.61% among 280,000; in the data active = inhibition mostly above about 24%, no sharp cut-off; inactive = mostly below about 32%
Pemphigus Ab inh = inhibitors of pemphigus antibody binding to DSG3, primary screen, biochemical, bead-based, flow cytometry, scFv-GFP; Desmoglein-3 (Homo sapiens), P32926; AID 588358, 2011; DSG3-coupled beads, scFv-anti-DSG3-GFP binding; active compounds read low; hit rate 0.48% among 310,000; binding (percent of control), % at 10 µM;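 active = binding more than 3 SD below its plate's average and above zero; inconclusive = below that plate limit but binding exactly zero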;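 note: hits lower antibody fragment binding to DSG3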
Arr AP2 block = inhibitors of beta-arrestin/AP2 binding, primary screen, biochemical, GPCR trafficking, flow cytometry; beta-arrestin 1 C-terminal peptide binding to AP2 beta2-adaptin appendage (human); hit rate 0.31% among 340,000; inhibition, % at 10 µM; FITC-arrestin peptide / GST-AP2 beads; AP2 beta2 appendage carries R879A mutation;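 active = inhibition above a set limit, near 3 SD of compounds lacking own fluorescence, cut at about 54% in these data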;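 note: plate controls were DMSO wells for no effect and 5 µM unlabelled arrestin peptide for full effect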
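Assay system: GST-AP2 R879A bound to glutathione beads, E. coli-expressed; Medium: PBS with 0.05% Tween 20 and 0.1% BSA; Also added: fluorescein-tagged arrestin peptide at 50 nM final; Timing: 12 min plus 1 h, RT; Measured by: flow cytometry, FL1 (488/535 nm); Evaluation: percent drop in bead-associated FITC signal.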
* hit, by the source's call; ? = inconclusive; . = no result shown. Sampled rows, rich in hits. Any-hit rate of the full collection: about 4.6%.

SMILES	ALR inh	PolyA inh	NALP3 yeast inh	NALP1 yeast inh	Pemphigus Ab inh	Arr AP2 block
O/N=C/c1c[nH]c2ccccc12	.	-4	20	.	96	10
CN=C(SCc1ccccc1)c1c(O)n(C)c(=O)n(C)c1=O	98*	12	16	5	107	-6
COc1cc2c(cc1OC)-c1c(OC)c(OC)cc3c1[C@H](C2)N(C)CC3	-16	7	38	28	102	26
Cc1cccc(-n2c(O)c(/C=N/NC(=O)c3ccncc3)c(=O)[nH]c2=O)c1	-1	-1	18	-15	98	7
CN1C(=O)c2ccccc2NC(=O)C1Cc1ccccc1 (stereo not given)	98*	0	-3	3	100	30
C=C1C(=O)OC2CC(C)C3C=CC(=O)C3(C)C(O)C12 (stereo not given)	.	.	.	.	95	28
Cc1ccc(N2C(=O)NC(=O)/C(=C/c3ccc(-c4ccc(C(=O)O)c(Cl)c4)o3)C2=O)cc1	97*	-5	9	-7	100	8
O=C(c1ccc2c(c1)N(Cc1ccccc1)CCS2)N1CCC2(CC1)OCCO2	85*	9	9	-2	96	-3
Nc1c2c(nc3sc4c(c13)CCCC4)CCCCC2	-1	-17	47	54*	109	11
CC1=NN=C(c2ccc(N)cc2)c2cc3c(cc2C1)OCO3	0	.	23	.	113	-1
O=C1CC=C2C3CC4N(CCC45c4cc(O)c(O)cc4N1C25)CC3=CCBr (stereo not given)	.	.	.	.	54*	45
CN1C(=O)/C(=C/C=C/c2ccco2)C(=O)NC1=S	8	?	7	.	19*	11
CC1(C)COC(Nc2ccc(Cl)cc2)=N1	1	-7	5	41*	.	-1
CN1CCN(c2ccc(NC(=O)Oc3ccccc3)cc2)CC1	80*	6	10	8	103	29
CS(=O)(=O)c1ccc(C2=C(CNC(=O)c3cccnc3)[C@H]3CC[C@@H](C2)N3Cc2ccccc2)cc1	.	.	.	.	115	.
Cc1ccc(-c2ccc(=O)n(CC(=O)N3CCC4(CC3)OCCO4)n2)cc1	-5	11	0	-2	103	-8
CS(=O)(=O)c1ccc(C2=C(CNC(=O)c3nccs3)[C@H]3CC[C@@H](C2)N3Cc2ccccc2)cc1	.	.	.	.	106	.
NC(N)=N/N=C/c1ccc(N(c2ccccc2)c2ccccc2)cc1	94*	1	26	26	101	-10
O=C(Cc1ccccc1)Oc1cccc(-n2cnnn2)c1	98*	7	23	20	102	9
C#CC1(O)CCC2C3CCC4=C/C(=N/OCC(=O)NCC(=O)NC(C(=O)O)C(C)C)CC[C@]4(C)C3CC[C@@]21C (stereo not given in full)	-26	13	10	9	97	-5
Cc1ncoc1C(=O)NCC1=C(c2ccc(S(C)(=O)=O)cc2)C[C@@H]2CC[C@H]1N2CCOc1ccccc1	.	.	.	.	112	.
Cc1ccc(/C=C2\C(=O)NC(=O)N(Cc3ccccc3Cl)C2=O)o1	99*	14	-5	-11	100	7
Oc1ccc(O)c2c1C1(Cl)C(Cl)=C(Cl)C2(Cl)C1(Cl)Cl	.	.	.	.	102	8
O=C1/C(=C\c2ccc(Cl)cc2Cl)N2CCC1CC2	37	-29	8	3	102	13
O=c1[nH]c(=O)n(Cc2ccco2)c(O)c1/C=N/N1CCCCCC1	-2	0	0	41	93	3
SMILES	ALR inh	PolyA inh	NALP3 yeast inh	NALP1 yeast inh	Pemphigus Ab inh	Arr AP2 block
O=C1/C(=C\c2cc3c(cc2Cl)OCO3)N2CCC1CC2	-84	-5	5	45*	104	21
C/C(=N\Nc1ccccc1)c1c(O)n(C)c(=O)n(C)c1=O	99*	-32	17	28	106	-5
C1=CC(Cc2cncs2)c2ccccc21 (stereo not given)	-13	.	1	.	93	4
Cc1ccc(/C=C2/C(=O)NC(=O)N(CCc3ccc(F)cc3)C2=O)s1	29	-5	9	25	94	-3
COc1ccc(/C=N\N=C(N)N)cc1	11	1	-1	34	103	7
COP(=O)(OC)C(Nc1ccccc1)c1ccccc1 (stereo not given)	96*	4	20	10	100	-17
Cc1ccc(/C=C2/C(=O)NC(=O)N(CC3CCCO3)C2=O)s1 (stereo not given)	97*	4	4	30	100	5
Cc1ccc(-[n+]2c(Cc3nn(-c4ccccc4)c(C)[n+]3-c3ccc(C)cc3)nn(-c3ccccc3)c2C)cc1	.	.	.	.	101	.
Oc1ccc(C[C@H]2NCCc3cc(O)c(O)cc32)cc1O	99*	20	13	-10	94	-4
COc1cccc(-n2nc(C(=O)N3CCC4(CC3)OCCO4)c3ccccc3c2=O)c1	94*	.	2	-5	113	4
CCOP(=O)(OCC)C(NC(=O)c1cccc([N+](=O)[O-])c1)C(Cl)(Cl)Cl (stereo not given)	-15	-12	2	.	83*	-5
COC(=O)C1=C(c2ccc(-c3ccccc3)c(F)c2)C[C@@H]2CC[C@H]1N2C(=O)NCC1CC1	-3	.	6	.	95	0
COc1ccc(N/N=C/c2c(O)n(-c3ccc(C)c(C)c3)c(=O)[nH]c2=O)cc1	99*	-11	39	27	62	18
CS(=O)(=O)N1Cc2ccccc2-n2nncc2C1	.	.	.	.	100	-6
Cc1cccc(-n2c(O)c(/C=N/Nc3nc4c(c(=O)n(C)c(=O)n4C)n3C)c(=O)[nH]c2=S)c1	.	-17	-2	10	102	1
CC(C)(C)N1Cc2ccccc2C1=N	-8	7	16	43*	.	38
Cn1c(O)c(/C=N/NC(=O)c2ccncc2)c(=O)[nH]c1=S	19	-7	7	-2	105	-3
O=C(O)CCn1cc(C=C2C(=O)NC(=O)NC2=O)c(-c2cc3ccccc3oc2=O)n1	97*	6	7	-8	106	7
O=C1Nc2cc(C(=O)N3CCC4(CC3)OCCO4)ccc2NC1CSCc1cccc(F)c1 (stereo not given)	54	-19	4	31	.	.
O=C1NC(=O)N(Cc2ccccc2Cl)C(=O)/C1=C/c1cccs1	97*	-35	6	20	105	-11
COc1ccc(N/N=C/c2c(O)n(-c3cccc(C)c3)c(=O)[nH]c2=O)cc1	99*	-5	19	-8	108	5
